Most compounds without a hit are left out; they make up all but 1.9% or so of the library.
NadD block = blocks S. aureus nicotinate mononucleotide adenylyltransferase. purified NadD enzyme, colorimetric absorbance read-out. inhibition, % at 20 µM. actives 0.78% (n = 360,000); in the data active = inhibition above about 26%
VIM-2 inhibitor = inhibitors of Pseudomonas aeruginosa VIM-2 metallo-beta-lactamase | purified VIM-2, nitrocefin hydrolysis, epi-absorbance fluorescence | inhibition, % at 5.6 µM | actives 0.89% (n = 290,000);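 active = inhibition above the mean of all tested compounds plus 3 SD, cutoff set per screening run, cut at about 7.5% in these data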;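 note: red hydrolysis product quenches plate fluorescence so inhibitors raise well fluorescence; 0% = enzyme with DMSO and 100% = DMSO without enzyme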
core dimer inh = HCV core protein dimerization inhibition; TR-FRET GST/Flag-core106 dimerization, 1536-well; inhibition, % at 5 µM; actives 0.33% (n = 300,000); AID 1899;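 active = inhibition above the mean of all tested compounds plus 3 SD, set per screening campaign, cut at about 45% in these data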
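Assay system – GST-tagged and Flag-tagged HCV core protein residues 1-106 · Quantity – core106 proteins, GST 13.5 nM and Flag 17 nM · Benchmarks – unlabelled core106 and no-GST-core106 wells · Read-out basis – percent inhibition of core106 dimerization signal · Detection – time-resolved FRET, ex 340 nm, em 617 and 671 nm · Schedule – 4 h at 22.5 °C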
IMP-1 inh-1 = inhibitors of Pseudomonas aeruginosa IMP-1 metallo-beta-lactamase. purified IMP-1, nitrocefin hydrolysis, epi-absorbance fluorescence. inhibition, % at 5.6 µM. actives 0.45% (n = 290,000). AID 1556;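 active = inhibition above the mean plus 3 SD of all compounds in the same screening run, cut at about 4.5% in these data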;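 note: 0% = IMP-1 with DMSO and 100% = DMSO wells lacking enzyme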
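System: purified IMP-1 / Input: IMP-1 dispensed at 0.2 nM / Medium: 50 mM HEPES pH 7.1, 50 µM ZnSO4, 0.05% Brij 35 / Timing: 15 min enzyme–compound preincubation, then 25 min nitrocefin reaction, 25 °C / Technique: plate fluorescence quenching by hydrolysis product, ex 480/em 530 nm / Repeats: singlicate testing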
IMP-1 inh-2 = selectivity counter-screen for VIM-2 inhibitors: IMP-1 metallo-beta-lactamase inhibitors | shares compounds with VIM-2 inhibitor | purified IMP-1, nitrocefin hydrolysis, epi-absorbance fluorescence | inhibition, % at 5.6 µM | 1,300 tested, under 10 active | AID 1856; call rule not given here;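 note: 0% = enzyme with vehicle and 100% = vehicle without enzyme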
VIM-2 FRET inh = inhibits VIM-2 in FRET assay to exclude epi-absorbance artifacts. shares compounds with VIM-2 inhibitor. purified VIM-2, CCF2 FRET substrate hydrolysis. inhibition, % at 5.6 µM. actives 23% (n = 1,300);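 active = inhibition above the mean of all tested compounds plus 3 SD, cut at about 19% in these data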;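 note: 0% = VIM-2 plus DMSO and 100% = no enzyme wells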
TEM-1 inh = blocks E. coli TEM-1 beta-lactamase in VIM-2 selectivity screen. shares compounds with VIM-2 inhibitor. AID 1866. actives 3% (n = 1,300). inhibition, % at 5.6 µM. Purified TEM-1, nitrocefin hydrolysis, epi-absorbance fluorescence;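 active = inhibition above that campaign's mean inhibition plus 3 SD, cut at about 0.46% in these data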;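 note: 0% = TEM-1 with DMSO and 100% = TEM-1 with 100 µM potassium clavulanate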
Target sequence (P62593 whole entry, looked up): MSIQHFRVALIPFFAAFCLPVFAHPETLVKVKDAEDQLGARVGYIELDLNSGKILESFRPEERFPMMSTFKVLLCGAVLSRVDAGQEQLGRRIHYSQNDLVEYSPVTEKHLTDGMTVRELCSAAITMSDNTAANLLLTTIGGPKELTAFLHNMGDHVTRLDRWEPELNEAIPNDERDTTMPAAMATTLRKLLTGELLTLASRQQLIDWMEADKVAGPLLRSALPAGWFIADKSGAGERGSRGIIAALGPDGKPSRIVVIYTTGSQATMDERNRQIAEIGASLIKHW
VIM-2 confirm 2 = confirmation of P. aeruginosa VIM-2 metallo-beta-lactamase inhibitors. shares compounds with VIM-2 inhibitor. purified VIM-2, nitrocefin hydrolysis, epi-absorbance. inhibition, % at 5.6 µM. actives 96% (n = 1,300). AID 2187;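 active = inhibition of the VIM-2 beta-lactamase enzyme above about 11% from the earlier first-round screen, limit read from the data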;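 note: 0% = VIM-2 with DMSO and 100% = buffer wells without enzyme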
The depositor's hits bear a star; x = no result given.

SMILES | NadD block | VIM-2 inhibitor | core dimer inh | IMP-1 inh-1 | IMP-1 inh-2 | VIM-2 FRET inh | TEM-1 inh | VIM-2 confirm 2
COc1cc(-c2noc(C)c2C#Cc2nccn2C)cc(OC)c1OC | 3.8 | 29.6* | 13.3 | -2.5 | -1.8 | -15.1 | -0.8 | 45.9*
CCCc1cc(=O)oc2c(C)c(OCC(=O)NCCCn3ccnc3)ccc12 | -7.5 | 16.1* | -4.2 | -1.2 | -2.0 | -12.4 | -4.6 | 27.1*
O=C(Nc1ccc2cn[nH]c2c1)c1ccccc1F | -0.1 | -6.4 | 5.7 | -0.1 | x | x | x | x
CCOC(=O)c1c(C)n(-c2ccc(C)cc2)c2ccc(OCC(O)CN3CCN(C)CC3)cc12 (stereo not drawn) | 2.5 | 15.2* | x | -1.4 | -3.3 | -0.9 | -6.2 | 26.4*
CN(C)CCNC(=O)c1csc(Nc2cccc3ccccc23)n1 | -3.5 | 13.1* | -24.3 | -2.0 | -2.0 | -0.8 | -2.6 | 22.2*
CCCN1CCN(C(=O)CCn2c(=O)c3cccn3c3cccnc32)CC1 | -4.2 | 12.6* | 0.8 | -0.1 | -3.8 | -2.9 | -5.6 | 23.8*
O=c1c(Cc2c(F)cccc2Cl)c(O)ccn1C1CC1 | 3.9 | -1.9 | -7.3 | -3.1 | x | x | x | x
CCC(C)C(NC(C)=O)C(=O)NC(=O)NC(c1ccccc1)c1ccccc1 (stereo not drawn) | -6.9 | -2.9 | 1.9 | -1.9 | x | x | x | x
CCC(c1n[nH]c(=S)n1-c1ccccc1)N(C)C (stereo not drawn) | -7.7 | 17.2* | -0.2 | -5.9 | -3.0 | 34.2* | -3.6 | 26.1*
S=C1CCC(c2ccc(Br)cc2)=NN1c1ccccc1 | -8.8 | 0.1 | -4.5 | 0.1 | x | x | x | x
O=C(O)CN1C(=O)/C(=C\c2ccc(OC(=O)c3ccco3)cc2)SC1=S | 1.6 | 1.9 | -3.2 | 0.1 | x | x | x | x
CC1CCCCC1NC(=O)c1cccc(N2C(=O)C3C4C=CC(C4)C3C2=O)c1 (stereo not drawn) | -1.9 | -4.2 | 5.8 | -1.6 | x | x | x | x
CC1C(=O)N(Cc2cn(CC3CCCCC3)nn2)CCS(=O)(=O)N1Cc1ccc(-c2cccc(CO)c2)cc1 (stereo not drawn) | -3.9 | x | x | x | x | x | x | x
Cc1nnc2ccc(-c3cccc(NC(=O)c4ccco4)c3)nn12 | -1.6 | 15.3* | 9.1 | -1.2 | -2.2 | 1.5 | -8.3 | 24.9*
Cc1c(OCC(=O)NCCCN2CCOCC2)ccc2c1oc(=O)c1ccccc12 | -9.7 | 25.5* | -0.5 | -1.6 | -0.9 | 0.9 | -4.2 | 37.5*
Cc1cc(C)c2c(n1)sc1c(N3CCN(C)CC3)ncnc12 | -4.7 | 13.0* | 0.0 | -0.7 | -1.9 | -0.4 | -4.3 | 21.3*
S=c1[nH]nc(-c2cccs2)n1C1CCCCC1 | -1.9 | 42.3* | 0.5 | -0.3 | -2.3 | 62.9* | -7.0 | 47.2*
CCN1C(=O)/C(=C2\SC(N3CCOCC3)=NC2=O)c2ccccc21 | -0.5 | 15.0* | x | -1.5 | -1.8 | -0.6 | -6.6 | 23.9*
CCN1CCN(c2ccc(NC(=O)c3cc(OC)c(OC)c(OC)c3)cc2)CC1 | 4.4 | 23.7* | -7.8 | -3.7 | -3.5 | -1.6 | -5.2 | 37.5*
COCCNC(=O)c1cc(C(=O)CC(C)C)c[nH]1 | 1.3 | -2.5 | -0.1 | -3.3 | x | x | x | x
COc1ccc(C2=CC3=CC(=O)C(C)(O)C(=O)C3=CO2)cc1 (stereo not drawn) | x | x | 18.8 | x | x | x | x | x
Cc1ccccc1-n1nc2c(c1NC(=O)c1ccco1)CS(=O)(=O)C2 | 1.7 | -0.6 | -2.1 | -2.4 | x | x | x | x
CCCCNC(=O)C(NC(=O)c1ccc(=O)[nH]c1)C(=O)c1ccccc1 (stereo not drawn) | 0.3 | x | x | x | x | x | x | x
O=[N+]([O-])c1cccc(S(=O)(=O)Nc2cccc(-c3ccc(N4CCCC4)nn3)c2)c1 | 19.7 | x | x | x | x | x | x | x
Clc1nnc(N/N=C/c2ccccc2)c2ccccc12 | -6.2 | 0.0 | -0.6 | 1.6 | x | x | x | x
COc1ccc(N2C(=NC(=O)C3CCCO3)SC3CS(=O)(=O)CC32)cc1 (stereo not drawn) | -0.8 | -3.0 | -9.0 | -5.4 | x | x | x | x

Bioassay records from PubChem BioAssay.
